Screens (PubChem BioAssay)
Compounds with a hit are over-represented: about 6% of the library has one in this group of screens.
PostGolgi ctrl = growth inhibition of yeast control strain, primary screen, counter-screen for post-Golgi transport modulator project | efflux-deficient yeast background strain, growth absorbance A615, 16 h | inhibition, % at 10 µM | 5% of 98,000 active | AID 738, 2007
E coli WT exp = growth inhibitors of wild-type E. coli, primary screen, strain BW25113, expanded library, OD600. OD600 absorbance. growth inhibition, % at 100 µM. 0.15% of 98,000 active;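 active means growth inhibition above about 50% at one test dose, limit read from the data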;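 further: growth measured after 20 h incubation at 37 °C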
PostGolgi yeast = phenotypic screen on post-Golgi transport, primary screen | 0.9% of 98,000 active | post-Golgi transport phenotypic cell assay | inhibition, % at 10 µM;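 further: yeast cells grown in 1536-well plates; yeast grown about 18 h at 30C before absorbance read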
EphB4 antag = EphB4-ephrin-B2 interaction antagonists, primary screen, biochemical, TNYL-RAW peptide probe, fluorescence polarization. Ephrin type-B receptor 4 (Homo sapiens), P54760. 0.15% of 97,000 active. AID 720, 2007. inhibition, % at 7 µM. EphB4 LBD / TNYL-RAW-Alexa532 peptide;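 active means inhibition above the screen-wide mean inhibition plus 3 SD, cut at about 15% in these data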;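 further: 0% = DMSO wells and 100% = excess unlabeled TNYL-RAW peptide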
tolC growth inh = growth inhibitors of E. coli tolC mutant, primary screen, strain BW25113 ΔtolC::kan, 384-well. OD615. 2.2% of 65,000 active. AID 573, 2007. growth inhibition, % at 10 µM (by protocol);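 active means growth inhibition at or above a cutoff equal to the mean over every tested compound plus 3 SD, cut at about 60% in these data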;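 further: growth measured after 20 h incubation at 37 °C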
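System: E. coli ΔtolC::kan strain BW25113; Buffer or medium: LB broth supplemented with 50 µg/mL kanamycin; Compound: 10 µM final, single dose; Incubation: bacterial growth with compound for 20 h at 37 °C; Signal: A615 absorbance measurement; Evaluation: growth inhibition in percent.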
Numbers without * were called inactive. Unless noted, no stated cut-off is given here; in the data, active means inhibition above about 30%; inactive means the rest.

What do the screens show for `CC1(C)Cc2c(C#N)c(SCC(=O)c3ccccc3)nc(N3CCOCC3)c2CS1`?
PostGolgi ctrl: 10.6; E coli WT exp: -16.0; PostGolgi yeast: 0.9; EphB4 antag: -3.2; tolC growth inh: 10.4

How did O=C(CSc1n[nH]c(-c2ccco2)n1)N1c2ccccc2Sc2ccccc21 do in these assays?
PostGolgi ctrl: 15.1; E coli WT exp: 0.0; PostGolgi yeast: 2.2; tolC growth inh: 73.2*

Results for CC(CCc1ccccc1)C(=O)NO (centres undefined) ?
PostGolgi ctrl: -2.1; E coli WT exp: 10.0; PostGolgi yeast: -4.7; EphB4 antag: -5.8; tolC growth inh: -5.7

How did Cn1c(=O)c2c(nc(N3CCc4ccccc4C3)n2Cc2ccc(Br)cc2)n(C)c1=O do in these assays?
PostGolgi ctrl: 26.8; E coli WT exp: -3.0; PostGolgi yeast: -4.6; EphB4 antag: -1.7; tolC growth inh: 21.1

Results for Cc1ccc(C(=O)CSc2nc3cc(S(=O)(=O)N4CCOCC4)ccc3o2)cc1 ?
PostGolgi ctrl: 38.5*; E coli WT exp: -7.0; PostGolgi yeast: -7.5; tolC growth inh: 30.2

What do the screens show for `COc1ccc(NC(=O)C(C/C=C(/C)Cl)C(C)=O)cc1` (centres undefined)?
EphB4 antag: -3.8

What do the screens show for `Cc1cc(C)c(C#N)c(SCC(=O)OC2CCCCC2)n1`?
PostGolgi ctrl: 16.6; E coli WT exp: -9.0; PostGolgi yeast: -2.5; tolC growth inh: 73.2*

How did O=C(NC1CCCCC1)c1ccccc1NC(=O)C1CC1 do in these assays?
EphB4 antag: -3.0

What do the screens show for `N#CC(C#N)=Cc1cn(-c2ncc(C(F)(F)F)cc2Cl)c2ccccc12`?
PostGolgi ctrl: 43.1*; E coli WT exp: -7.0; PostGolgi yeast: 21.1; EphB4 antag: -3.7

Results for COc1ccc(NC(=O)N(C2CCCCC2)C(C)c2cccnc2)c(OC)c1 (centres undefined) ?
PostGolgi ctrl: 27.6; E coli WT exp: -3.0; PostGolgi yeast: 80.5*; EphB4 antag: -6.7; tolC growth inh: 8.2

What do the screens show for `Cc1cc(N2CCN(c3ccccc3)CC2)nc(-c2ccccc2)n1`?
PostGolgi ctrl: 67.3*; E coli WT exp: -25.0; PostGolgi yeast: -1.2; EphB4 antag: 5.1; tolC growth inh: 76.9*

How did CCOC(=O)C1CCCN(c2cc(C)nc3cc(-c4ccc(F)cc4)nn23)C1 (centres undefined) do in these assays?
PostGolgi ctrl: 42.4*; E coli WT exp: -5.0; PostGolgi yeast: 0.3; EphB4 antag: 2.4; tolC growth inh: 54.9

What do the screens show for `COC1CCCCC1Nc1cccc(SC)c1` (centres undefined)?
PostGolgi ctrl: 34.8*; E coli WT exp: 1.0; PostGolgi yeast: -5.9; EphB4 antag: -1.0; tolC growth inh: 15.8

Results for COc1ccc(S(=O)(=O)N(C)CC(=O)Nc2ccc(C(F)(F)F)cc2)cc1Cl ?
PostGolgi ctrl: 7.0; E coli WT exp: -21.0; PostGolgi yeast: -6.0; EphB4 antag: 6.4

What do the screens show for `Cn1c(-c2c(N)n(C3CCCC3)c3nc4ccccc4nc23)nc2ccccc21`?
PostGolgi ctrl: 100.2*; E coli WT exp: -8.0; PostGolgi yeast: 24.2; EphB4 antag: -4.1; tolC growth inh: 40.6

How did CCn1c(SCC(=O)N2CCCc3ccccc32)nnc1-c1ccco1 do in these assays?
PostGolgi ctrl: 0.8; E coli WT exp: -2.0; PostGolgi yeast: 49.0*; tolC growth inh: 1.8

How did N#Cc1ncc(C(F)(F)F)cc1Sc1ccc(N)cc1 do in these assays?
PostGolgi ctrl: -3.3; E coli WT exp: 5.0; PostGolgi yeast: -2.7; EphB4 antag: 16.1*

What do the screens show for `CCOC(=O)C1=C(C)Nc2ncnn2C1c1c[nH]c2ccccc12` (centres undefined)?
PostGolgi ctrl: 1.7; E coli WT exp: 4.0; PostGolgi yeast: -8.3; EphB4 antag: 6.0; tolC growth inh: -1.9

How did Cc1noc(C)c1CSc1nc2ccccc2c(=O)n1-c1ccc(F)cc1F do in these assays?
PostGolgi ctrl: 55.2*; E coli WT exp: -15.0; PostGolgi yeast: 3.4; EphB4 antag: -4.2; tolC growth inh: 54.9

How did Cc1onc(-c2c(Cl)cccc2Cl)c1C(=O)NCCc1ccc(S(N)(=O)=O)cc1 do in these assays?
PostGolgi ctrl: -9.2; E coli WT exp: 0.0; PostGolgi yeast: -2.1; EphB4 antag: -8.3

What do the screens show for `CC(CCc1ccco1)NC(=O)Cn1ncc2c1-c1ccccc1OC2` (centres undefined)?
PostGolgi ctrl: 3.2; E coli WT exp: -1.0; PostGolgi yeast: 2.4; EphB4 antag: -3.6; tolC growth inh: 4.3

What do the screens show for `Cn1ncc(Cl)c1C(=O)NC(=S)Nc1sc2c(c1C#N)CCCCC2`?
PostGolgi ctrl: -5.0; E coli WT exp: -4.0; PostGolgi yeast: -3.6; EphB4 antag: -1.8

Results for O=C(Nc1sc2c(c1C(=O)O)CCCC2)c1cccs1 ?
PostGolgi ctrl: 4.6; E coli WT exp: -9.0; PostGolgi yeast: -1.6; EphB4 antag: 11.4; tolC growth inh: 26.4

Results for Cc1cc(NC(=O)C2C3C(=O)N(CC4CCCO4)C(C(=O)NCc4ccccc4)C34C=CC2(C)O4)no1 (centres undefined) ?
EphB4 antag: -4.5

What do the screens show for `Clc1cc(CSc2ccccc2)nc(-c2ccccc2)n1`?
PostGolgi ctrl: 13.6; E coli WT exp: -3.0; PostGolgi yeast: 8.4; EphB4 antag: 3.5

Results for COc1ccc2c(=O)c(-c3cnn(-c4ccccc4)c3)c(C)oc2c1 ?
PostGolgi ctrl: 9.6; E coli WT exp: 6.0; PostGolgi yeast: 34.0*; EphB4 antag: -9.8

What do the screens show for `Cc1c(Cl)cccc1NC(=S)NN1CCOCC1`?
PostGolgi ctrl: 6.9; E coli WT exp: 6.0; PostGolgi yeast: 2.3; EphB4 antag: -1.2

What do the screens show for `CCc1c(C)sc(NC(=O)Cn2nc(C(F)(F)F)c3c2CCCC3)c1C#N`?
PostGolgi ctrl: -1.4; E coli WT exp: -4.0; PostGolgi yeast: -13.8; EphB4 antag: -7.4

How did Cc1cc(C)cc(NC(=O)C2(c3ccccc3)CC2(Cl)Cl)c1 (centres undefined) do in these assays?
PostGolgi ctrl: 27.8; E coli WT exp: -3.0; PostGolgi yeast: 11.0; EphB4 antag: -1.5

How did CCOC(=O)c1nn(-c2ccccc2F)c(-c2ccccc2)c1C(=O)c1ccccc1 do in these assays?
PostGolgi ctrl: 32.1*; E coli WT exp: -11.0; PostGolgi yeast: 7.6; EphB4 antag: 1.3

How did N#Cc1nc(COc2ccc(F)cc2)oc1N1CCCC1 do in these assays?
PostGolgi ctrl: 4.7; E coli WT exp: 7.0; PostGolgi yeast: -3.4; EphB4 antag: 8.0; tolC growth inh: 21.6
